ChEMBL document CHEMBL1151705, “Novel azalides derived from 16-membered macrolides. Part II: Isolation of the linear 9-formylcarboxylic acid and its sequential macrocyclization with an amino alcohol or an azidoamine” (2008)
Converted amounts (≈) assume the structure as drawn.

Experiments:
Assay type in all cases: functional
Streptococcus pneumoniae [1] = experiment: Antimicrobial activity against Streptococcus pneumoniae 8 expressing inducible ermB after 20 hrs by agar dilution method; settings: Streptococcus pneumoniae, 20 h; read-out: MIC
How it was run: (§1)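 Streptococci, H. influenzae and M. catarrhalis were precultured on blood agar plates. Suspensions of about 10⁶ CFU/ml were inoculated onto sensitivity disk agar supplemented with 5% horse blood and incubated at 37 °C for 20 h. MIC was read as the lowest drug concentration with no visible growth.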

Streptococcus pneumoniae [2] = experiment: Antimicrobial activity against Streptococcus pneumoniae 9 expressing mefA after 20 hrs by agar dilution method; settings: Streptococcus pneumoniae, 20 h; read-out: MIC; how it was run: as §1
Streptococcus pneumoniae [3] = experiment: Antimicrobial activity against Streptococcus pneumoniae 10 expressing mefA after 20 hrs by agar dilution method; settings: Streptococcus pneumoniae, 20 h; read-out: MIC; how it was run: as §1
Streptococcus pyogenes [4] = experiment: Antimicrobial activity against drug-susceptible Streptococcus pyogenes 1 after 20 hrs by agar dilution method; settings: Streptococcus pyogenes, 20 h; read-out: MIC; how it was run: as §1
Streptococcus pyogenes [5] = experiment: Antimicrobial activity against Streptococcus pyogenes 2 constitutively expressing ermB after 20 hrs by agar dilution method; how it was run: as §1
Streptococcus pyogenes [6] = experiment: Antimicrobial activity against Streptococcus pyogenes 3 expressing mefA after 20 hrs by agar dilution method; settings: Streptococcus pyogenes, 20 h; read-out: MIC; how it was run: as §1
Moraxella catarrhalis [7] = experiment: Antimicrobial activity against drug-susceptible Moraxella catarrhalis 1 after 20 hrs by agar dilution method; settings: Moraxella catarrhalis, 20 h; read-out: MIC; how it was run: as §1
Moraxella catarrhalis [8] = experiment: Antimicrobial activity against drug-susceptible Moraxella catarrhalis 2 after 20 hrs by agar dilution method; settings: Moraxella catarrhalis, 20 h; read-out: MIC; how it was run: as §1
Haemophilus influenzae [9] = experiment: Antimicrobial activity against drug-susceptible Haemophilus influenzae 1 after 20 hrs by agar dilution method; settings: Haemophilus influenzae, 20 h; read-out: MIC; how it was run: as §1
Haemophilus influenzae [10] = experiment: Antimicrobial activity against drug-susceptible Haemophilus influenzae 2 after 20 hrs by agar dilution method; settings: Haemophilus influenzae, 20 h; read-out: MIC; how it was run: as §1
Haemophilus influenzae [11] = experiment: Antimicrobial activity against drug-susceptible Haemophilus influenzae 3 after 20 hrs by agar dilution method; settings: Haemophilus influenzae, 20 h; read-out: MIC; how it was run: as §1
Haemophilus influenzae [12] = experiment: Antimicrobial activity against drug-susceptible Haemophilus influenzae 4 after 20 hrs by agar dilution method; settings: Haemophilus influenzae, 20 h; read-out: MIC; how it was run: as §1
Staphylococcus aureus [13] = experiment: Antimicrobial activity against drug-susceptible Staphylococcus aureus 209P JC-1 after 20 hrs by agar dilution method; settings: Staphylococcus aureus, 209P, 20 h; read-out: MIC
How it was run: (§2)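 Agar dilution MIC. S. aureus seed culture was grown in sensitivity test broth. Cell suspension (about 10⁶ CFU/ml) was inoculated onto sensitivity disk agar with 5% horse blood and incubated at 37 °C for 20 h. MIC was the lowest drug concentration that prevented visible growth.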

Staphylococcus aureus [14] = experiment: Antimicrobial activity against drug-susceptible Staphylococcus aureus 2 after 20 hrs by agar dilution method; settings: Staphylococcus aureus, 20 h; read-out: MIC; how it was run: as §2
Staphylococcus aureus [15] = experiment: Antimicrobial activity against drug-susceptible Staphylococcus aureus 3 after 20 hrs by agar dilution method; settings: Staphylococcus aureus, 20 h; read-out: MIC; how it was run: as §2
Staphylococcus aureus [16] = experiment: Antimicrobial activity against Staphylococcus aureus 4 constitutively expressing ermA after 20 hrs by agar dilution method; how it was run: as §2
Staphylococcus aureus [17] = experiment: Antimicrobial activity against Staphylococcus aureus 5 expressing inducible ermB after 20 hrs by agar dilution method; settings: Staphylococcus aureus, 20 h; read-out: MIC; how it was run: as §2
Streptococcus pneumoniae [18] = experiment: Antimicrobial activity against drug-susceptible Streptococcus pneumoniae DP1 Type1 after 20 hrs by agar dilution method; settings: Streptococcus pneumoniae, 20 h; read-out: MIC; how it was run: as §1
Streptococcus pneumoniae [19] = experiment: Antimicrobial activity against drug-susceptible Streptococcus pneumoniae 2 after 20 hrs by agar dilution method; settings: Streptococcus pneumoniae, 20 h; read-out: MIC; how it was run: as §1
Streptococcus pneumoniae [20] = experiment: Antimicrobial activity against Streptococcus pneumoniae 5 constitutively expressing ermB/mefA after 20 hrs by agar dilution method; settings: Streptococcus pneumoniae, 20 h; read-out: MIC; how it was run: as §1
Streptococcus pneumoniae [21] = experiment: Antimicrobial activity against Streptococcus pneumoniae 6 constitutively expressing ermB after 20 hrs by agar dilution method; settings: Streptococcus pneumoniae, 20 h; read-out: MIC; how it was run: as §1
Streptococcus pneumoniae [22] = experiment: Antimicrobial activity against Streptococcus pneumoniae 7 expressing inducible ermB after 20 hrs by agar dilution method; settings: Streptococcus pneumoniae, 20 h; read-out: MIC; how it was run: as §1
Staphylococcus aureus [23] = experiment: Antimicrobial activity against Staphylococcus aureus 6 expressing inducible ermB after 20 hrs by agar dilution method; how it was run: as §2

Compound	MIC (Streptococcus pneumoniae [1])	MIC (Streptococcus pneumoniae [2])	MIC (Streptococcus pneumoniae [3])	MIC (Streptococcus pyogenes [4])	MIC (Streptococcus pyogenes [5])	MIC (Streptococcus pyogenes [6])	MIC (Moraxella catarrhalis [7])	MIC (Moraxella catarrhalis [8])	MIC (Haemophilus influenzae [9])	MIC (Haemophilus influenzae [10])	MIC (Haemophilus influenzae [11])	MIC (Haemophilus influenzae [12])	MIC (Staphylococcus aureus [13])	MIC (Staphylococcus aureus [14])	MIC (Staphylococcus aureus [15])	MIC (Staphylococcus aureus [16])	MIC (Staphylococcus aureus [17])	MIC (Streptococcus pneumoniae [18])	MIC (Streptococcus pneumoniae [19])	MIC (Streptococcus pneumoniae [20])	also measured
CCOC(=O)[C@H]1[C@H](C)O[C@@H](O[C@H]2[C@H](N(C)C)[C@@H](O)[C@H](O[C@H]3[C@@H](CC=O)C[C@@H](C)[C@@H](OC(C)=O)CN(CCCCc4ccccc4)CCCNC(=O)C[C@@H](OC(=O)CC)[C@@H]3OC)O[C@@H]2C)C[C@@]1(C)OC(C)=O	32 µg/mL (≈ 31.8 µM)	0.25 µg/mL (≈ 0.248 µM)	0.25 µg/mL (≈ 0.248 µM)	0.13 µg/mL (≈ 0.129 µM)	> 128 µg/mL	0.5 µg/mL (≈ 0.497 µM)	0.25 µg/mL (≈ 0.248 µM)	0.25 µg/mL (≈ 0.248 µM)	16 µg/mL (≈ 15.9 µM)	0.5 µg/mL (≈ 0.497 µM)	2 µg/mL (≈ 1.99 µM)	4 µg/mL (≈ 3.98 µM)	0.25 µg/mL (≈ 0.248 µM)	1 µg/mL (≈ 0.994 µM)	0.5 µg/mL (≈ 0.497 µM)	> 128 µg/mL	0.25 µg/mL (≈ 0.248 µM)	0.25 µg/mL (≈ 0.248 µM)	0.5 µg/mL (≈ 0.497 µM)	> 128 µg/mL	MIC (Streptococcus pneumoniae [21]): > 128 µg/mL; MIC (Streptococcus pneumoniae [22]): 32 µg/mL (≈ 31.8 µM); MIC (Staphylococcus aureus [23]): 1 µg/mL (≈ 0.994 µM)
CCOC(=O)[C@H]1[C@H](C)O[C@@H](O[C@H]2[C@H](N(C)C)[C@@H](O)[C@H](O[C@H]3[C@@H](CC=O)C[C@@H](C)[C@@H](OC(C)=O)CN(CCCCc4ccccc4)CCN(C)C(=O)C[C@@H](OC(=O)CC)[C@@H]3OC)O[C@@H]2C)C[C@@]1(C)OC(C)=O	> 128 µg/mL	1 µg/mL (≈ 0.994 µM)	1 µg/mL (≈ 0.994 µM)	0.5 µg/mL (≈ 0.497 µM)	> 128 µg/mL	1 µg/mL (≈ 0.994 µM)	1 µg/mL (≈ 0.994 µM)	1 µg/mL (≈ 0.994 µM)	> 128 µg/mL	4 µg/mL (≈ 3.98 µM)	16 µg/mL (≈ 15.9 µM)	16 µg/mL (≈ 15.9 µM)	1 µg/mL (≈ 0.994 µM)	2 µg/mL (≈ 1.99 µM)	1 µg/mL (≈ 0.994 µM)	> 128 µg/mL	1 µg/mL (≈ 0.994 µM)	0.5 µg/mL (≈ 0.497 µM)	1 µg/mL (≈ 0.994 µM)	> 128 µg/mL	MIC (Streptococcus pneumoniae [21]): > 128 µg/mL; MIC (Streptococcus pneumoniae [22]): > 128 µg/mL; MIC (Staphylococcus aureus [23]): 2 µg/mL (≈ 1.99 µM)

The next lines start with results.

MIC (Streptococcus pneumoniae [1])	MIC (Streptococcus pneumoniae [2])	MIC (Streptococcus pneumoniae [3])	MIC (Streptococcus pyogenes [4])	MIC (Streptococcus pyogenes [5])	MIC (Streptococcus pyogenes [6])	MIC (Moraxella catarrhalis [7])	MIC (Moraxella catarrhalis [8])	MIC (Haemophilus influenzae [9])	MIC (Haemophilus influenzae [10])	MIC (Haemophilus influenzae [11])	MIC (Haemophilus influenzae [12])	MIC (Staphylococcus aureus [13])	MIC (Staphylococcus aureus [14])	MIC (Staphylococcus aureus [15])	MIC (Staphylococcus aureus [16])	MIC (Staphylococcus aureus [17])	MIC (Streptococcus pneumoniae [18])	MIC (Streptococcus pneumoniae [19])	MIC (Streptococcus pneumoniae [20])	Compound	also measured
> 128 µg/mL	32 µg/mL (≈ 42.2 µM)	32 µg/mL (≈ 42.2 µM)	16 µg/mL (≈ 21.1 µM)	> 128 µg/mL	128 µg/mL (≈ 169 µM)	8 µg/mL (≈ 10.5 µM)	8 µg/mL (≈ 10.5 µM)	64 µg/mL (≈ 84.3 µM)	8 µg/mL (≈ 10.5 µM)	64 µg/mL (≈ 84.3 µM)	128 µg/mL (≈ 169 µM)	64 µg/mL (≈ 84.3 µM)	32 µg/mL (≈ 42.2 µM)	64 µg/mL (≈ 84.3 µM)	> 128 µg/mL	64 µg/mL (≈ 84.3 µM)	16 µg/mL (≈ 21.1 µM)	16 µg/mL (≈ 21.1 µM)	> 128 µg/mL	CCC(=O)O[C@@H]1CC(=O)NCCCN(CCCc2ccnc3ccccc23)C[C@H](O)[C@H](C)C[C@H](CC=O)[C@H](O[C@@H]2O[C@H](C)[C@@H](O)[C@H](N(C)C)[C@H]2O)[C@H]1OC	MIC (Streptococcus pneumoniae [21]): > 128 µg/mL; MIC (Streptococcus pneumoniae [22]): > 128 µg/mL; MIC (Staphylococcus aureus [23]): 64 µg/mL (≈ 84.3 µM)
16 µg/mL (≈ 16.7 µM)	0.13 µg/mL (≈ 0.136 µM)	0.13 µg/mL (≈ 0.136 µM)	0.25 µg/mL (≈ 0.261 µM)	> 128 µg/mL	1 µg/mL (≈ 1.04 µM)	2 µg/mL (≈ 2.09 µM)	1 µg/mL (≈ 1.04 µM)	16 µg/mL (≈ 16.7 µM)	1 µg/mL (≈ 1.04 µM)	4 µg/mL (≈ 4.17 µM)	8 µg/mL (≈ 8.34 µM)	0.5 µg/mL (≈ 0.521 µM)	1 µg/mL (≈ 1.04 µM)	0.5 µg/mL (≈ 0.521 µM)	> 128 µg/mL	0.5 µg/mL (≈ 0.521 µM)	0.06 µg/mL (≈ 0.0626 µM)	0.13 µg/mL (≈ 0.136 µM)	> 128 µg/mL	CCOC(=O)[C@H]1[C@H](C)O[C@@H](O[C@H]2[C@H](N(C)C)[C@@H](O)[C@H](O[C@H]3[C@@H](CC=O)C[C@@H](C)[C@@H](O)CN(CCCc4ccnc5ccccc45)CCCNC(=O)C[C@@H](OC(=O)CC)[C@@H]3OC)O[C@@H]2C)C[C@@]1(C)O	MIC (Streptococcus pneumoniae [21]): > 128 µg/mL; MIC (Streptococcus pneumoniae [22]): 16 µg/mL (≈ 16.7 µM); MIC (Staphylococcus aureus [23]): 0.5 µg/mL (≈ 0.521 µM)
8 µg/mL (≈ 7.87 µM)	0.13 µg/mL (≈ 0.128 µM)	0.13 µg/mL (≈ 0.128 µM)	0.06 µg/mL (≈ 0.059 µM)	> 128 µg/mL	0.13 µg/mL (≈ 0.128 µM)	0.25 µg/mL (≈ 0.246 µM)	0.25 µg/mL (≈ 0.246 µM)	16 µg/mL (≈ 15.7 µM)	1 µg/mL (≈ 0.984 µM)	8 µg/mL (≈ 7.87 µM)	8 µg/mL (≈ 7.87 µM)	0.13 µg/mL (≈ 0.128 µM)	0.5 µg/mL (≈ 0.492 µM)	0.25 µg/mL (≈ 0.246 µM)	> 128 µg/mL	0.13 µg/mL (≈ 0.128 µM)	0.06 µg/mL (≈ 0.059 µM)	0.06 µg/mL (≈ 0.059 µM)	> 128 µg/mL	CCOC(=O)[C@H]1[C@H](C)O[C@@H](O[C@H]2[C@H](N(C)C)[C@@H](O)[C@H](O[C@H]3[C@@H](CC=O)C[C@@H](C)[C@@H](O)CN(CCCc4ccnc5ccccc45)CC[C@@H](C)OC(=O)C[C@@H](OC(=O)CC)[C@@H]3OC)O[C@@H]2C)C[C@@]1(C)OC(C)=O	MIC (Streptococcus pneumoniae [21]): > 128 µg/mL; MIC (Streptococcus pneumoniae [22]): 4 µg/mL (≈ 3.94 µM); MIC (Staphylococcus aureus [23]): 0.25 µg/mL (≈ 0.246 µM)
